This note sets out measurements from ChEMBL document CHEMBL3992558, “Benzimidazole inhibitors from the Niclosamide chemotype inhibit Wnt/β-catenin signaling with selectivity over effects on ATP homeostasis” (Bioorg Med Chem, 2017).

For orientation: IC50 means the point on the concentration scale where inhibition reaches its midpoint. Broadly, the EC50 is the concentration at which the effect is half-maximal.

Series [1] is filed under the species Homo sapiens. The series can be described thus: Inhibition of Wnt/beta-catenin signaling in human SW480 cells assessed as downregulation of cytosolic Axin2 protein expression at 5 uM after 18 hrs by Western blot method. The format is cell-based. An outline of the steps: (§1)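 HCT-116 (McCoy's 5A) or SW480 (MEM) cells, each with 10% FBS, were grown 48 h on poly-D-lysine-coated wells to 60–80% confluency. Fresh medium with compound or DMSO (0.1% final) was added for 18 h. Cytosolic fractions (β-catenin, Axin2) were isolated with hypotonic buffer, or whole cells were lysed in Laemmli buffer (c-Myc, Cyclin D1, Survivin). Immunoblots used β-actin as loading control.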
(In general: A western blot detects proteins with antibodies after separation by electrophoresis.)

The species named for series [2] is Homo sapiens. The series is described as follows: (§2) Inhibition of Wnt/beta-catenin signaling (unknown origin) expressed in HEK293 cells assessed as inhibition of Wnt3A-stimulated beta-catenin response transcription after 6 hrs by TOPflash dual luciferase reporter gene assay. It is filed as cell-based. The method, boiled down: (§3)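 HEK293 cells stably carrying p8xTOPFlash and Renilla pRL-TK were seeded at confluency and given Wnt-3A conditioned medium (from L Wnt-3A cells) containing compound, 0.04–10 μM, or DMSO for 6 h. Lysates were read by dual-luciferase assay. The DMSO/Wnt3A signal was set as 100%, and curves were fit (mean ± SEM, n ≥ 3). Percent inhibition at 10 μM was reported where no IC50 could be fitted.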
(Reporter assays use an easily measured gene product as a stand-in for the process of interest.)

Series [3] in a line: as §2. It is filed as cell-based. The following applies: Homo sapiens, HEK293, 6 h. An outline of the steps:
as §3

For series [4], the species on record is Homo sapiens. The series can be described thus: Inhibition of Wnt/beta-catenin signaling in human SW480 cells assessed as downregulation of survivin protein expression at 5 uM after 18 hrs by Western blot method. It is filed as cell-based. An outline of the steps: as §1
Series [5] is filed under the species Homo sapiens. The series can be described thus: Inhibition of Wnt/beta-catenin signaling in human HCT116 cells assessed as downregulation of Cyclin D1 protein expression at 5 uM after 18 hrs by Western blot method. It is filed as cell-based. An outline of the steps: as §1
The species named for series [6] is Homo sapiens. The series is described as follows: Inhibition of Wnt/beta-catenin signaling (unknown origin) expressed in HEK293 cells assessed as inhibition of Wnt3A-stimulated beta-catenin response transcription at 0.63 uM after 6 hrs by TOPflash dual luciferase reporter gene assay relative to control. The format is cell-based. An outline of the steps:
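TOPFlash/Renilla stable HEK293 cells were split from the same batch as parallel ATP assay plates, attached overnight, then treated 6 h with compound in Wnt-3A conditioned medium. Dual-luciferase read-out was taken relative to the DMSO control. Three separate experiments used different cell batches.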

For series [7], the species on record is Homo sapiens. The series can be described thus: Inhibition of Wnt/beta-catenin signaling in human HCT116 cells assessed as downregulation of cytosolic Axin2 protein expression at 5 uM after 18 hrs by Western blot method. It is filed as cell-based. An outline of the steps:
as §1

In series [8] the test system is HCT-116. The series is described as follows: Effect on ATP homeostasis in human HCT116 cells assessed as reduction in ATP level after 3 hrs in absence of glucose by ATP bioluminescent assay. The following applies: for Activity: human, hct-116, 3 h. It is filed as ADME, cell-based. The method, boiled down: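 HCT-116 cells attached overnight on poly-D-lysine plates in McCoy's 5A/10% FBS, then switched to glucose-free DMEM with 2mM sodium pyruvate and 2mM L-glutamine containing compound (0.1% final DMSO). After 3 h at 37°C, 5% CO2, cells were lysed in Somatic Cell ATP Releasing Reagent and ATP was read by luciferase bioluminescence, normalized to DMSO control.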

For series [9], the species on record is Homo sapiens. The series is described as follows: Inhibition of Wnt/beta-catenin signaling in human HCT116 cells assessed as downregulation of survivin protein expression at 5 uM after 18 hrs by Western blot method. The format is cell-based. The method, boiled down: as §1
For series [10], the species on record is Homo sapiens. The series is described as follows: Inhibition of Wnt/beta-catenin signaling in human HCT116 cells assessed as downregulation of cytosolic beta-catenin protein expression at 5 uM after 18 hrs by Western blot method. The format is cell-based. The method, boiled down: as §1
The species named for series [11] is Homo sapiens. The series is described as follows: Inhibition of Wnt/beta-catenin signaling in human SW480 cells assessed as downregulation of c-Myc protein expression at 5 uM after 18 hrs by Western blot method. The format is cell-based. The method, boiled down:
as §1

Series [12] concerns HCT-116. The series can be described thus: Effect on ATP homeostasis in human HCT116 cells assessed as reduction in ATP level at 0.5 to 2 uM after 3 hrs in glucose supplemented media by ATP bioluminescent assay. It is filed as ADME, cell-based. Particulars: hct-116, 3 h. The method, boiled down:
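HCT-116 cells attached overnight on poly-D-lysine plates, then treated 3 h at 37°C in DMEM with 2mM sodium pyruvate, 2mM L-glutamine and 5mM glucose (0.1% final DMSO). ATP was read by luciferase bioluminescence after lysis with Somatic Cell ATP Releasing Reagent, normalized to DMSO control.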

For series [13], the species on record is Homo sapiens. The series can be described thus: Inhibition of Wnt/beta-catenin signaling in human SW480 cells assessed as downregulation of Cyclin D1 protein expression at 5 uM after 18 hrs by Western blot method. It is filed as cell-based. The method, boiled down:
as §1

In series [14] the test system is HCT-116. The series can be described thus: Effect on ATP homeostasis in human HCT116 cells assessed as reduction in ATP level at 0.63 uM after 3 hrs in absence of glucose by ATP bioluminescent assay. The following applies: hct-116, 3 h. It is filed as ADME, cell-based.
The species named for series [15] is Homo sapiens. The series is described as follows: Inhibition of Wnt/beta-catenin signaling in human U2OS cells expressing GFP-fused Fzd1 assessed as GFP-Fzd1 internalization by measuring number of punctate formed at 12.5 uM after 6 hrs by confocal microscopic method. It is filed as cell-based. The method, boiled down:
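U2OS cells stably expressing Frizzled1-GFP were plated in confocal dishes for 24 h, then treated with 12.5 μM compound in DMSO or DMSO for 6 h at 37°C and fixed in 4% paraformaldehyde. Confocal images (488-nm excitation) were read twice, blinded, and punctate was scored versus control on a 0–5 scale (0, 1, 3, 5).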

The species named for series [16] is Homo sapiens. The series is described as follows: Inhibition of Wnt/beta-catenin signaling in human SW480 cells assessed as downregulation of cytosolic beta-catenin protein expression at 5 uM after 18 hrs by Western blot method. The format is cell-based. The method, boiled down:
as §1

Series [17] is filed under the species Homo sapiens. The series can be described thus: Inhibition of Wnt/beta-catenin signaling in human HCT116 cells assessed as downregulation of c-Myc protein expression at 5 uM after 18 hrs by Western blot method. It is filed as cell-based. An outline of the steps: as §1
A further series has as its system HEK293 (Homo sapiens). The series is described as follows: Effect on ATP homeostasis in human HEK293 cells assessed as reduction in ATP level after 3 hrs in absence of glucose by ATP bioluminescent assay. Particulars: HEK293, 3 h.
The subject of series [18] is HCT-116. The series is described as follows: Effect on ATP homeostasis in human HCT116 cells assessed as reduction in ATP level at 0.31 uM after 3 hrs in absence of glucose by ATP bioluminescent assay. It is filed as ADME, cell-based. The following applies: hct-116, 3 h.

Each structure is given as a SMILES string. The source made the active and inactive calls. No cut-off for these calls is given here.

As for `O=[N+]([O-])c1ccc2[nH]c(-c3cc(F)ccc3O)nc2c1`, the inhibition result in the series filed under Homo sapiens [1], in the series listed under Homo sapiens [4], in the series filed under Homo sapiens [5], in the series filed under Homo sapiens [6], in the series filed under Homo sapiens [7] and in the series filed under Homo sapiens [9] was “Active” in each case. In addition, the inhibition result in the series listed under Homo sapiens [10], in the series filed under Homo sapiens [11], in the series filed under Homo sapiens [13], in the series listed under Homo sapiens [16] and in the series filed under Homo sapiens [17] was “Active” throughout. Further, the inhibition result in the series listed under Homo sapiens [2] was “Dose-dependent effect”. The IC50 in series [3] is 0.62 to 1.15 µM; in the series with HCT-116 [8] (Homo sapiens, HCT-116, 3 h) it was 6 µM. Also, the Activity entry in the series with HCT-116 [8] was “Dose-dependent effect”; in the series with HCT-116 [12], “Non-Toxic”; with HCT-116 [14], “Non-Toxic”; in the series filed under Homo sapiens [15] it was 2. The EC50 in the series with HEK293 (Homo sapiens) was over 5 µM.
As to `O=[N+]([O-])c1ccc2[nH]c(-c3cc(Cl)ccc3O)nc2c1`, the Activity entry is listed as “Non-Toxic” in the series on HCT-116 [18], “Dose-dependent effect” in the series on HCT-116 [8] and “Non-Toxic” in the series with HCT-116 [12].
